Assays:
Androgen receptor = biological target: T1, Androgen receptor (Homo sapiens, UniProt P10275); test: Binding affinity to androgen receptor by fluorescence polarization assay
T1 sequence (P10275 whole entry): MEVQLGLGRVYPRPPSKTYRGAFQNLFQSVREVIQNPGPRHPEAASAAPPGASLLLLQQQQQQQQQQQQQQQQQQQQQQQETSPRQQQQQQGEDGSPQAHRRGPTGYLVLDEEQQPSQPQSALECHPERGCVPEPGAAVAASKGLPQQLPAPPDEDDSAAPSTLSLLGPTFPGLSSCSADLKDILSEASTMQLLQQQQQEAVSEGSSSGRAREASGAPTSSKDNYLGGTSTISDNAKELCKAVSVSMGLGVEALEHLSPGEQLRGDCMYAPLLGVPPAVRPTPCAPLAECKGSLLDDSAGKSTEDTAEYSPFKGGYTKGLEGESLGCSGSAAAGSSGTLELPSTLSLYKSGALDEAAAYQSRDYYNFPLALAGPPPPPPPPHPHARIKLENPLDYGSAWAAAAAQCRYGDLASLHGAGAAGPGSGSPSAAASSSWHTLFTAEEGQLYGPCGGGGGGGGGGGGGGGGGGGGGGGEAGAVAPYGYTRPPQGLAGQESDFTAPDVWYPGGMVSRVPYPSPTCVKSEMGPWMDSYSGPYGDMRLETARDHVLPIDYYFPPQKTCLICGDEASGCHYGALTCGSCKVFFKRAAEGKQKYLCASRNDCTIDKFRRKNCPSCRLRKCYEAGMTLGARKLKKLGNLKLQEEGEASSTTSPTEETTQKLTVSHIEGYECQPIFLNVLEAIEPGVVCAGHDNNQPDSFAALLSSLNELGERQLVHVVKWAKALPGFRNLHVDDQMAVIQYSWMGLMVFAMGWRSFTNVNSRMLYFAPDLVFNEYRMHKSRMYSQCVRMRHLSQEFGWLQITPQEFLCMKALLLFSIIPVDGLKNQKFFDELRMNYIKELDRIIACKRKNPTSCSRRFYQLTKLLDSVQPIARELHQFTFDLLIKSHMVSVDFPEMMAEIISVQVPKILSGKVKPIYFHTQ
How it was run: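 Fluorescence polarization competition of test compound against a fluorescently labelled ligand for binding to full-length receptor or its ligand-binding domain.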

Rattus norvegicus [1] = test: Antiinflammatory activity against carrageenan-induced paw edema Sprague-Dawley rat model assessed as inhibition of hind paw swelling at 50 mg/kg administered as po single dose after 5 hrs post carrageenan challenge; type: functional
How it was run: (§1)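 Male SD rats, fasted overnight plus up to 6 h more. Baseline hind paw volume taken by water plethysmometer. A single oral dose was given in a biologically acceptable medium. 2 h later, under anaesthesia, 1% carrageenan in PBS was injected subcutaneously into both hind paws. Volume was read 3 h post challenge, and swelling was taken as post-challenge minus baseline.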

Rattus norvegicus [2] = test: Toxicity in carrageenan-induced paw edema Sprague-Dawley rat model assessed as increase in blood glucose level at 50 mg/kg, po measured […] by glucometer; type: organism-based; set-up: dose 50 mg/kg, route oral; conditions: in vivo
How it was run: (§2)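 Carrageenan paw edema rats (male SD, fasted, single oral dose, carrageenan 2 h postdose). Blood glucose was read by glucometer on tail-nick samples, at baseline and 5 h after dosing.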

Rattus norvegicus [3] = test: Antiinflammatory activity in po dosed carrageenan-induced paw edema Sprague-Dawley rat model assessed as inhibition of hind paw swelling after 5 hrs post carrageenan challenge; type: functional; how it was run: as §1
Rattus norvegicus [4] = test: Toxicity in carrageenan-induced paw edema Sprague-Dawley rat model assessed as increase in blood glucose level at 30 mg/kg, po measured […] by glucometer; type: organism-based; set-up: dose 30 mg/kg, route oral; conditions: in vivo; how it was run: as §2
Rattus norvegicus [5] = test: Toxicity in fasted Sprague-Dawley rat assessed as induction of TAT activity in liver homogenates at 7.5 to 30 mg/kg, po after 6 hrs; type: organism-based; set-up: dose 7.5-30 mg/kg, route oral; conditions: in vivo
How it was run: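 Male SD rats, fasted, single oral dose. Liver was biopsied 6 h postdose, snap frozen, homogenised in 150 mM KCl and centrifuged. Protein-normalised supernatants were assayed for TAT activity, read as OD at 340 nm. Values are given as % of TAT activity in prednisolone-treated (30 mg/kg) rats.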

Rattus norvegicus [6] = test: Serum concentration in fasted Sprague-Dawley rat at 30 mg/kg, po after 6 hrs; conditions: in vivo
Rattus norvegicus [7] = test: Serum concentration in fasted Sprague-Dawley rat at 7.5 mg/kg, po after 6 hrs; conditions: in vivo
Rattus norvegicus [8] = test: Antiinflammatory activity against carrageenan-induced paw edema Sprague-Dawley rat model assessed as inhibition of hind paw swelling at 30 mg/kg, po measured after 5 hrs post carrageenan challenge; type: functional; conditions: Rattus norvegicus, Sprague-Dawley, po, 5 h; how it was run: as §1
Rattus norvegicus [9] = test: Serum concentration in fasted Sprague-Dawley rat at 15 mg/kg, po after 6 hrs; conditions: in vivo
Rattus norvegicus [10] = test: Antiinflammatory activity against carrageenan-induced paw edema Sprague-Dawley rat model assessed as inhibition of hind paw swelling at 100 mg/kg, po measured after 5 hrs post carrageenan challenge; type: functional; how it was run: as §1
Rattus norvegicus [11] = test: Toxicity in carrageenan-induced paw edema Sprague-Dawley rat model assessed as increase in blood glucose level at 100 mg/kg, po measured […] by glucometer; type: organism-based; set-up: dose 100 mg/kg, route oral; conditions: in vivo; how it was run: as §2

CC(C)(C(=O)Nc1nccs1)[C@H]1c2ccccc2Oc2cc(O)ccc21
Ki (Androgen receptor): 2340 nM

CC(C)(C(=O)Nc1nccs1)[C@@H](c1ccccc1)c1ccc(O)c(F)c1
inhibition in vivo at 50 mg/kg (Rattus norvegicus [1]): 61% | Activity (Rattus norvegicus [2]): < 1% | Activity (Rattus norvegicus [3]): Dose-dependent effect | ED50 (Rattus norvegicus [3]): 45 mg/kg | Ki (Androgen receptor): 1030 nM

CC(C)(C(=O)Nc1nncs1)[C@H]1c2ccccc2Oc2cc(O)ccc21
Activity (Rattus norvegicus [4]): < 1% | Activity (Rattus norvegicus [5]): Non-toxic | serum concentration (Rattus norvegicus [6]): 311 nM | Activity (Rattus norvegicus [3]): Dose-dependent effect | ED50 (Rattus norvegicus [3]): 44 mg/kg | serum concentration (Rattus norvegicus [7]): 59 nM | Ki (Androgen receptor): 696 nM | inhibition in vivo at 30 mg/kg (Rattus norvegicus [8]): 56% | serum concentration (Rattus norvegicus [9]): 157 nM

CC(C)(C(=O)Nc1nccs1)[C@@H](c1ccccc1)c1ccc(O)cc1
inhibition in vivo at 100 mg/kg (Rattus norvegicus [10]): 46% | Ki (Androgen receptor): 1060 nM | Activity (Rattus norvegicus [11]): Non-toxic

CC(C)(C(=O)Nc1nccs1)[C@@H](c1ccccc1)c1ccc(O)c(Br)c1
Ki (Androgen receptor): 370 nM

Reference: ChEMBL document CHEMBL1799968, “Dimethyl-diphenyl-propanamide derivatives as nonsteroidal dissociated glucocorticoid receptor agonists” (J Med Chem, 2010)
